ChEMBL document CHEMBL1155235 (Eur J Med Chem, 2009)
Activity calls are given as the source filed them. The rule behind the calls is not given here.

Tests used:
Cannabinoid receptor 1 [1] = target: T1, Cannabinoid receptor 1 (Rattus norvegicus, UniProt P20272); assay: Displacement of [3H]SR141716A from CB1 receptor in rat cerebellar membrane after 90 mins by scintillation counting; assay type: cell membranes, Cerebellum
How it was run: (§1)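 Compounds were dissolved in DMSO, then diluted in 20 mM HEPES pH 7.4 with 1 mM MgCl2 and 0.5% fatty-acid-free BSA. Incubation was 30 °C for 90 min, stopped with ice-cold buffer and filtered on GF/C. Ki was derived by Cheng–Prusoff using fixed, independently measured Kd.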

[2] = target: Cannabinoid receptor 1 (Mus musculus) (UniProt P47746); assay: Agonist activity at CB1 receptor in CD1 mouse vas deferens assessed as inhibition of electrically-evoked contraction at 0.01 to 1 nM after 15 mins; assay type: functional, tissue-based
Chain of Cannabinoid receptor 1 (Mus musculus) (P47746 whole entry): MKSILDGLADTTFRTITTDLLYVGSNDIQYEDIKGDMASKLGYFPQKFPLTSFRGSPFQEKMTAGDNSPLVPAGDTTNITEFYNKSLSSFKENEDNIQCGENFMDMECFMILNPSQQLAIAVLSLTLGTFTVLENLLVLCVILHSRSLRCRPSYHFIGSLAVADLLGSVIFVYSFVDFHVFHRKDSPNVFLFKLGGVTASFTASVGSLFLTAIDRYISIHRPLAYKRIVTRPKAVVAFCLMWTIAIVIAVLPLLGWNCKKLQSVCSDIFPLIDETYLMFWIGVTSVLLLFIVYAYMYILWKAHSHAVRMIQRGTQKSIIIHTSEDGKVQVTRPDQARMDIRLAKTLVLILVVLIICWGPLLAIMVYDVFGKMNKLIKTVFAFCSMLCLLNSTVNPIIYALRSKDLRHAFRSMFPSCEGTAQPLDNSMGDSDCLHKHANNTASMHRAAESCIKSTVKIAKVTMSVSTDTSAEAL
How it was run: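 Vasa deferentia from male CD-1 mice (25–30 g) cycled through 5 min stimulation (15 pulses per min, 70 V, 15 Hz, 2 ms) and 10 min rest, with isometric force recorded. Doses were added stepwise at 15 min intervals, and Krebs was replaced before each dose. Inhibition was read 15 min after each dose against the last pre-agonist contraction (100%). One curve was built per tissue.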

[3] = target: T2, Cannabinoid receptor 2 (Rattus norvegicus) (UniProt Q9QZN9); assay: Displacement of [3H]WIN-55212-2 from CB2 receptor in rat cerebellar membrane at 10 uM after 90 mins by scintillation counting; assay type: cell membranes; settings: Cerebellum
T2 sequence (whole entry): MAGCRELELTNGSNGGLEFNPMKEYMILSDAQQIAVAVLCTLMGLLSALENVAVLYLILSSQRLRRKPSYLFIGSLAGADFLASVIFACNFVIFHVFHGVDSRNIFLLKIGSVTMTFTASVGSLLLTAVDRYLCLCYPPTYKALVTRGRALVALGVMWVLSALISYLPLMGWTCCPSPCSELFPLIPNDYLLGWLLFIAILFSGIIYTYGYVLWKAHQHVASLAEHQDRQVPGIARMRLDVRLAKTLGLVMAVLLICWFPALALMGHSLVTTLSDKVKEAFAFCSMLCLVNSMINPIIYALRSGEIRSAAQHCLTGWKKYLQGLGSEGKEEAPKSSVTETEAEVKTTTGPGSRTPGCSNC

[4] = target: T2, Cannabinoid receptor 2 (Rattus norvegicus); assay: Displacement of [3H]WIN-55212-2 from CB2 receptor in rat cerebellar membrane at 0.001 nM after 90 mins by scintillation counting; assay type: cell membranes; settings: Cerebellum
Cannabinoid receptor 1 [5] = target: T1, Cannabinoid receptor 1; assay: Displacement of [3H]WIN-55212-2 from CB1 receptor in rat cerebellar membrane after 90 mins by scintillation counting; assay type: cell membranes, Cerebellum
How it was run: as §1, with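 “Cerebellar membranes incubated in triplicate with radioligand ([3H]SR141716A 0.4 nM; [3H]WIN-55212-2 1 nM) and compound at 10^-5 to 10^-12 M final. Compounds” for “Compounds”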

[6] = target: T3, Fatty-acid amide hydrolase 1 (Rattus norvegicus) (UniProt P97612); assay: Inhibition of FAAH in rat brain homogenates assessed as membrane bound [3H]anandamide level at 0.1 uM relative to control; assay type: tissue-based; parameters: scale not given: the % may be the effect or the level left
T3 sequence (whole entry): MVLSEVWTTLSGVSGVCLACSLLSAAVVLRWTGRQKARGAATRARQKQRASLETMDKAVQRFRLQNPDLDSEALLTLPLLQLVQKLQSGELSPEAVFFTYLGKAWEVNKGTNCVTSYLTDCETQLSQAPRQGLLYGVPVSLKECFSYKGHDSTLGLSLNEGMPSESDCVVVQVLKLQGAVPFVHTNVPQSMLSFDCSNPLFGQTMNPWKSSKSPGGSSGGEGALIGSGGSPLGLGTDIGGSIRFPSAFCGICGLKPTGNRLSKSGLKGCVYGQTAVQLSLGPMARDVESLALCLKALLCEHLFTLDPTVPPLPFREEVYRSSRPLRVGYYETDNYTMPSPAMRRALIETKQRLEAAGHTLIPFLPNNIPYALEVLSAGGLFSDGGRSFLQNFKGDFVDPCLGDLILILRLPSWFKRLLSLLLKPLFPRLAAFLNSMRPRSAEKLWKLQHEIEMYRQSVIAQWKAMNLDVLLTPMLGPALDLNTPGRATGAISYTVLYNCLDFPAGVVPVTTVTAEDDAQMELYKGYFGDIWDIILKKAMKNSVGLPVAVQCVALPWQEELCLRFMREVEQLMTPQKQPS
How it was run: (§2)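 Brain membrane FAAH. Tissue was homogenized in 50 mM Tris pH 8 with 0.32 M sucrose, spun at 1000g for 5 min, and the supernatant spun at 45,000g for 30 min. The pellet was solubilized in Tris at 0–4 °C, protein measured by Bradford, and samples stored at −70 °C. Substrate was arachidonyl-[1-3H]-ethanolamide, and [3H]ethanolamine was counted in the aqueous phase after chloroform extraction. Conditions were linear in time and protein; activity is given as % of control at 10^-6 and 10^-7 M.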

[7] = target: T3, Fatty-acid amide hydrolase 1 (Rattus norvegicus); assay: Inhibition of FAAH in rat brain homogenates assessed as membrane bound [3H]anandamide level at 1 uM relative to control; assay type: tissue-based; parameters: scale not given: the % may be the effect or the level left; how it was run: as §2

T1 sequence (P20272 whole entry): as the sequence (P47746 whole entry) above, with D95E counted along it

Compound | Ki (Cannabinoid receptor 1 [1]) | inhibition [2] | Activity [3] | Activity [4] | Ki (Cannabinoid receptor 1 [5]) | Activity [6] | Activity [7]
CCCNS(=O)(=O)NC(C)C12CC3CC(CC(C3)C1)C2 (configuration not stated) | > 10 µM | inactive | inactive | inactive | > 100 µM | – | –
CC(NS(N)(=O)=O)C12CC3CC(CC(C3)C1)C2 (configuration not stated) | – | inactive | – | – | – | – | –
NS(=O)(=O)NC1C2CC3CC(C2)CC1C3 (configuration not stated) | – | inactive | – | – | – | – | –
CCCCC/C=C\C/C=C\C/C=C\C/C=C\CCCCNS(N)(=O)=O | 4.01 µM | inactive | – | – | – | – | –
CCCCC/C=C\C/C=C\CCCCCCCCNS(=O)(=O)NCCC | 7.19 µM | inactive | – | – | – | – | –
CCCNS(=O)(=O)NC12CC3CC(CC(C3)C1)C2 | 8.58 µM | inactive | inactive | inactive | 4.23 µM | 90.4% | 92.6%
CCCCC/C=C\C/C=C\C/C=C\C/C=C\CCCCNS(=O)(=O)NCCC | 2.34 µM | inactive | – | – | – | – | –
CCCCCCCC/C=C\CCCCCCCCNS(=O)(=O)NCCC | > 10 µM | inactive | – | – | – | 101% | 96.5%

Now from value to molecule:

Ki (Cannabinoid receptor 1 [1]) | inhibition [2] | Activity [3] | Activity [4] | Ki (Cannabinoid receptor 1 [5]) | Activity [6] | Activity [7] | Compound
6.41 µM | inactive | – | – | – | – | – | CCCCC/C=C\C/C=C\CCCCCCCCNS(N)(=O)=O
6.67 µM | inactive | inactive | inactive | > 10 µM | – | – | CCCNS(=O)(=O)NC1C2CC3CC(C2)CC1C3 (configuration not stated)
9.1 µM | inactive | inactive | inactive | > 10 µM | 109% | 110% | CCCCCCCCCCCCCCCCCCNS(=O)(=O)NCCC
1.89 µM | inactive | – | – | – | 100% | 102% | CCCCCCCC/C=C\CCCCCCCCNS(N)(=O)=O
– | – | – | – | – | 114% | 103% | CCCCCCCCCCCCCCCCNS(N)(=O)=O
– | – | – | – | – | 108% | 99.3% | CCCCCCCCCCCCNS(N)(=O)=O
> 10 µM | inactive | – | – | – | 106% | 99.4% | CCCCCCCCCCCCCCCCCCNS(N)(=O)=O
– | – | – | – | – | 109% | 109% | CCCCCCCCCCCCCCNS(N)(=O)=O
